# ChEMBL document CHEMBL1141218, “Further structure-activity relationship studies of piperidine-based monoamine transporter inhibitors: effects of piperidine ring stereochemistry on potency. Identification of norepinephrine transporter selective ligands and broad-spectrum transporter inhibitors” (J Med Chem, 2005)
# Biological target: Sodium-dependent serotonin transporter (Rattus norvegicus, UniProt P31652)
# Test: Ability to inhibit [3H]5-HT uptake through SERT in rat synaptosomes
# Type: subcellular, Brain
# In short: (§1)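 Uptake inhibition values given as Ki. Each experiment tested six drug concentrations in triplicate, with two to four independent experiments per compound. Values are means ± SEM.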
# Sodium-dependent serotonin transporter, sequence (P31652 whole entry): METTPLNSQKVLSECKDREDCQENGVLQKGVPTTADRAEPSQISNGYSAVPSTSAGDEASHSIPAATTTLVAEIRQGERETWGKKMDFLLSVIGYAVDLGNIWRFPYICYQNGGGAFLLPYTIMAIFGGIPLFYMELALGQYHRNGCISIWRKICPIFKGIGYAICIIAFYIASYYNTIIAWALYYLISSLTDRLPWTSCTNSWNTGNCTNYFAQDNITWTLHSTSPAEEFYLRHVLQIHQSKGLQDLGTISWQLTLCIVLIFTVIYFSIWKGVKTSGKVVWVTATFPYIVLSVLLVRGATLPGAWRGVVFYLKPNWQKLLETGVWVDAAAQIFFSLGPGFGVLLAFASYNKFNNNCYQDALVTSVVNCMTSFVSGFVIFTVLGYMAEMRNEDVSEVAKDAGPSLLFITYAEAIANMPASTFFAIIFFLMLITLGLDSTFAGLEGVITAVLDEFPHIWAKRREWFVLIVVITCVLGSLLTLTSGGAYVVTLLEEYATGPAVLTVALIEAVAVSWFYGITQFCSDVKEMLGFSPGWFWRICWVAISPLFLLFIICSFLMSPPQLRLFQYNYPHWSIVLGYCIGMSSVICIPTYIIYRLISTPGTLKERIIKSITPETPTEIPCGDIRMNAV
row,Compound,Ki
1,CN1CC[C@@H](c2ccc(Cl)cc2)[C@@H](CSCC(=O)N(C)C)C1,173 nM
2,COC(=O)CSC[C@@H]1CN(C)CC[C@@H]1c1ccc(Cl)cc1,182 nM
3,CC(C)NC(=O)CSC[C@@H]1CN(C)CC[C@@H]1c1ccc(Cl)cc1,154 nM
4,CN1CC[C@@H](c2ccc(Cl)cc2)[C@@H](CSCCO)C1,305 nM
5,CN1CC[C@@H](c2ccc(Cl)cc2)[C@H](CSCC(=O)NCc2ccccc2)C1,753 nM
6,CN1CC[C@H](c2ccc(Cl)cc2)[C@H](CSCC(=O)NCc2ccccc2)C1,23 nM
7,CN1CC[C@@H](c2ccc(Cl)cc2)[C@H](CSCCOC(=O)c2ccccc2)C1,71 nM
8,CNC(=O)CSC[C@H]1CN(C)CC[C@H]1c1ccc(Cl)cc1,1770 nM
9,CN1CC[C@@H](c2ccc(Cl)cc2)[C@H](CSCC(=O)N(C)C)C1,186 nM
10,CN1CC[C@@H](c2ccc(Cl)cc2)[C@H](CSCCO)C1,129 nM
11,CN1CC[C@@H](c2ccc(Cl)cc2)[C@H](CSCC(N)=O)C1,545 nM
12,CN1CC[C@@H](c2ccc(Cl)cc2)[C@@H](CSCC(=O)Nc2cccc3ccccc23)C1,108 nM
13,CNC(=O)CSC[C@@H]1CN(C)CC[C@@H]1c1ccc(Cl)cc1,347 nM
14,COC(=O)[C@H]1CN(C)CC[C@H]1c1ccc(Cl)cc1,56 nM
15,COC(=O)CSC[C@@H]1CN(C)CC[C@H]1c1ccc(Cl)cc1,69 nM
16,CN1CC[C@@H](c2ccc(Cl)cc2)[C@H](CSCC(=O)N2CCCCC2)C1,190 nM
17,CC(=O)OCCSC[C@@H]1CN(C)CC[C@H]1c1ccc(Cl)cc1,130 nM

row,Compound,Ki
1,CC(=O)OCCSC[C@H]1CN(C)CC[C@H]1c1ccc(Cl)cc1,125 nM
2,COC(=O)CSC[C@H]1CN(C)CC[C@H]1c1ccc(Cl)cc1,403 nM
3,CN1CC[C@@H](c2ccc(Cl)cc2)[C@@H](CSCC(=O)Nc2ccccc2)C1,91 nM
4,CN1CC[C@@H](c2ccc(Cl)cc2)[C@@H](CSCC(=O)NCCc2ccccc2)C1,121 nM
5,CC(C)NC(=O)CSC[C@@H]1CN(C)CC[C@H]1c1ccc(Cl)cc1,138 nM
6,CNC(=O)CSC[C@@H]1CN(C)CC[C@H]1c1ccc(Cl)cc1,116 nM
7,CN1CC[C@@H](c2ccc(Cl)cc2)[C@H](CSCC(=O)NCCc2ccccc2)C1,68 nM
8,CN1CC[C@@H](c2ccc(Cl)cc2)[C@@H](CSCC(=O)N2CCCCC2)C1,572 nM
9,CN1CC[C@H](c2ccc(Cl)cc2)[C@H](CSCC(=O)N(C)C)C1,8.8 nM
10,CN1CC[C@H](c2ccc(Cl)cc2)[C@H](CSCC(N)=O)C1,21 nM
11,CN1CC[C@@H](c2ccc(Cl)cc2)[C@@H](CSCC(=O)NCc2ccccc2)C1,22 nM
12,CN1CC[C@H](c2ccc(Cl)cc2)[C@H](CSCCO)C1,185 nM
13,CN1CC[C@@H](c2ccc(Cl)cc2)[C@@H](CSCCOC(=O)c2ccccc2)C1,270 nM
14,CC(C)NC(=O)CSC[C@H]1CN(C)CC[C@H]1c1ccc(Cl)cc1,36 nM
15,CN1CC[C@H](c2ccc(Cl)cc2)[C@H](CSCC(=O)N2CCCCC2)C1,42 nM
16,CC(=O)OCCSC[C@@H]1CN(C)CC[C@@H]1c1ccc(Cl)cc1,469 nM

# Biological target: Sodium-dependent dopamine transporter (Rattus norvegicus, UniProt P23977)
# Test: Ability to inhibit [3H]DA uptake through DAT in rat synaptosomes
# Type: subcellular, Brain
# In short: as §1
# Sodium-dependent dopamine transporter, sequence (P23977 whole entry): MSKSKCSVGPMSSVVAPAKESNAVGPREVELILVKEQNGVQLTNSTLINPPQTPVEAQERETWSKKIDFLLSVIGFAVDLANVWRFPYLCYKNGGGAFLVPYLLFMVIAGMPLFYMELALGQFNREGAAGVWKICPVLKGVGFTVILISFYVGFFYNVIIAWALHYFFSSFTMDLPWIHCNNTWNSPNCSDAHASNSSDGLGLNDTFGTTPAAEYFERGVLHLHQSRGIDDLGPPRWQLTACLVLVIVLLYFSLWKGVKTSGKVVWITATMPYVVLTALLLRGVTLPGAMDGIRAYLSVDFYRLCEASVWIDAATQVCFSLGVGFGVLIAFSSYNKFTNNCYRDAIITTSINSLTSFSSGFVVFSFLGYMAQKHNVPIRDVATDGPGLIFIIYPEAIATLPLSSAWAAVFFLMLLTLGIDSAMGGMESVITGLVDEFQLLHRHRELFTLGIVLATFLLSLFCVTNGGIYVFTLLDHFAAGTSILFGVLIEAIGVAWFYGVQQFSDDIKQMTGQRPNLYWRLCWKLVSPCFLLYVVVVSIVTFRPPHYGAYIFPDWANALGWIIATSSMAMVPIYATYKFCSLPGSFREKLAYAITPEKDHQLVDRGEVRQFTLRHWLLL
row,Compound,Ki
1,CN1CC[C@@H](c2ccc(Cl)cc2)[C@@H](CSCC(=O)N(C)C)C1,176 nM
2,COC(=O)CSC[C@@H]1CN(C)CC[C@@H]1c1ccc(Cl)cc1,38 nM
3,CC(C)NC(=O)CSC[C@@H]1CN(C)CC[C@@H]1c1ccc(Cl)cc1,13 nM
4,CN1CC[C@@H](c2ccc(Cl)cc2)[C@@H](CSCCO)C1,160 nM
5,CN1CC[C@@H](c2ccc(Cl)cc2)[C@H](CSCC(=O)NCc2ccccc2)C1,1570 nM
6,CN1CC[C@H](c2ccc(Cl)cc2)[C@H](CSCC(=O)NCc2ccccc2)C1,3.9 nM
7,CN1CC[C@@H](c2ccc(Cl)cc2)[C@H](CSCCOC(=O)c2ccccc2)C1,378 nM
8,CNC(=O)CSC[C@H]1CN(C)CC[C@H]1c1ccc(Cl)cc1,215 nM
9,CN1CC[C@@H](c2ccc(Cl)cc2)[C@H](CSCC(=O)N(C)C)C1,> 3000 nM
10,CN1CC[C@@H](c2ccc(Cl)cc2)[C@H](CSCCO)C1,185 nM
11,CN1CC[C@@H](c2ccc(Cl)cc2)[C@H](CSCC(N)=O)C1,1100 nM
12,CN1CC[C@@H](c2ccc(Cl)cc2)[C@@H](CSCC(=O)Nc2cccc3ccccc23)C1,102 nM
13,CNC(=O)CSC[C@@H]1CN(C)CC[C@@H]1c1ccc(Cl)cc1,311 nM
14,COC(=O)[C@H]1CN(C)CC[C@H]1c1ccc(Cl)cc1,1560 nM
15,COC(=O)CSC[C@@H]1CN(C)CC[C@H]1c1ccc(Cl)cc1,2620 nM
16,CN1CC[C@@H](c2ccc(Cl)cc2)[C@H](CSCC(=O)N2CCCCC2)C1,> 3000 nM
17,CC(=O)OCCSC[C@@H]1CN(C)CC[C@H]1c1ccc(Cl)cc1,536 nM

row,Compound,Ki
1,CC(=O)OCCSC[C@H]1CN(C)CC[C@H]1c1ccc(Cl)cc1,177 nM
2,COC(=O)CSC[C@H]1CN(C)CC[C@H]1c1ccc(Cl)cc1,598 nM
3,CN1CC[C@@H](c2ccc(Cl)cc2)[C@@H](CSCC(=O)Nc2ccccc2)C1,80 nM
4,CN1CC[C@@H](c2ccc(Cl)cc2)[C@@H](CSCC(=O)NCCc2ccccc2)C1,112 nM
5,CC(C)NC(=O)CSC[C@@H]1CN(C)CC[C@H]1c1ccc(Cl)cc1,663 nM
6,CNC(=O)CSC[C@@H]1CN(C)CC[C@H]1c1ccc(Cl)cc1,164 nM
7,CN1CC[C@@H](c2ccc(Cl)cc2)[C@H](CSCC(=O)NCCc2ccccc2)C1,23 nM
8,CN1CC[C@@H](c2ccc(Cl)cc2)[C@@H](CSCC(=O)N2CCCCC2)C1,> 3000 nM
9,CN1CC[C@H](c2ccc(Cl)cc2)[C@H](CSCC(=O)N(C)C)C1,17 nM
10,CN1CC[C@H](c2ccc(Cl)cc2)[C@H](CSCC(N)=O)C1,54 nM
11,CN1CC[C@@H](c2ccc(Cl)cc2)[C@@H](CSCC(=O)NCc2ccccc2)C1,302 nM
12,CN1CC[C@H](c2ccc(Cl)cc2)[C@H](CSCCO)C1,37 nM
13,CN1CC[C@@H](c2ccc(Cl)cc2)[C@@H](CSCCOC(=O)c2ccccc2)C1,1470 nM
14,CC(C)NC(=O)CSC[C@H]1CN(C)CC[C@H]1c1ccc(Cl)cc1,142 nM
15,CN1CC[C@H](c2ccc(Cl)cc2)[C@H](CSCC(=O)N2CCCCC2)C1,34 nM
16,CC(=O)OCCSC[C@@H]1CN(C)CC[C@@H]1c1ccc(Cl)cc1,46 nM

# Biological target: Norepinephrine transporter (Rattus norvegicus, UniProt Q9WTR4)
# Test: Ability to inhibit [3H]NE uptake through NET in rat synaptosomes
# Type: subcellular, Brain
# In short: as §1
# Norepinephrine transporter, sequence (Q9WTR4 whole entry): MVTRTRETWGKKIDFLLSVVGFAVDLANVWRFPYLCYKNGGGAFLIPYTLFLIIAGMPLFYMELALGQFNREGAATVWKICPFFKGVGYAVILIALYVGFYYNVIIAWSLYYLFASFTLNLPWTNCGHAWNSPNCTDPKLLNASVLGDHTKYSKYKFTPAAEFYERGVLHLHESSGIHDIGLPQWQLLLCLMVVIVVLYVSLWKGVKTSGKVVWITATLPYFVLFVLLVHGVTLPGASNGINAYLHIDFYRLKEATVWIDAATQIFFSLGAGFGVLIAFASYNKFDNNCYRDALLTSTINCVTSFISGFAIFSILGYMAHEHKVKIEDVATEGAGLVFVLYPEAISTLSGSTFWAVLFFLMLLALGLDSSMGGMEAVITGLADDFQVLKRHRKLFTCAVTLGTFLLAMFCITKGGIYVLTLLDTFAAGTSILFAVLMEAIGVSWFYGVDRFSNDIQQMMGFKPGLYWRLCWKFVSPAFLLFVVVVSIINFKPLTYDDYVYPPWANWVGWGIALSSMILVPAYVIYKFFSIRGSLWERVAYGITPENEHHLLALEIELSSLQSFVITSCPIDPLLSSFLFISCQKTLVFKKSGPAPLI
row,Compound,Ki
1,CN1CC[C@@H](c2ccc(Cl)cc2)[C@@H](CSCC(=O)N(C)C)C1,47 nM
2,COC(=O)CSC[C@@H]1CN(C)CC[C@@H]1c1ccc(Cl)cc1,22 nM
3,CC(C)NC(=O)CSC[C@@H]1CN(C)CC[C@@H]1c1ccc(Cl)cc1,16 nM
4,CN1CC[C@@H](c2ccc(Cl)cc2)[C@@H](CSCCO)C1,> 3000 nM
5,CN1CC[C@@H](c2ccc(Cl)cc2)[C@H](CSCC(=O)NCc2ccccc2)C1,32 nM
6,CN1CC[C@H](c2ccc(Cl)cc2)[C@H](CSCC(=O)NCc2ccccc2)C1,85 nM
7,CN1CC[C@@H](c2ccc(Cl)cc2)[C@H](CSCCOC(=O)c2ccccc2)C1,56 nM
8,CN1CC[C@@H](c2ccc(Cl)cc2)[C@H](CSCC(=O)N(C)C)C1,218 nM
9,CN1CC[C@@H](c2ccc(Cl)cc2)[C@H](CSCCO)C1,123 nM
10,CN1CC[C@@H](c2ccc(Cl)cc2)[C@H](CSCC(N)=O)C1,53 nM
11,CN1CC[C@@H](c2ccc(Cl)cc2)[C@@H](CSCC(=O)Nc2cccc3ccccc23)C1,101 nM
12,COC(=O)[C@H]1CN(C)CC[C@H]1c1ccc(Cl)cc1,415 nM
13,COC(=O)CSC[C@@H]1CN(C)CC[C@H]1c1ccc(Cl)cc1,57 nM
14,CN1CC[C@@H](c2ccc(Cl)cc2)[C@H](CSCC(=O)N2CCCCC2)C1,82 nM
15,CC(=O)OCCSC[C@@H]1CN(C)CC[C@H]1c1ccc(Cl)cc1,52 nM
16,CC(=O)OCCSC[C@H]1CN(C)CC[C@H]1c1ccc(Cl)cc1,610 nM
17,COC(=O)CSC[C@H]1CN(C)CC[C@H]1c1ccc(Cl)cc1,98 nM
18,CN1CC[C@@H](c2ccc(Cl)cc2)[C@@H](CSCC(=O)Nc2ccccc2)C1,1060 nM
19,CN1CC[C@@H](c2ccc(Cl)cc2)[C@@H](CSCC(=O)NCCc2ccccc2)C1,100 nM
20,CC(C)NC(=O)CSC[C@@H]1CN(C)CC[C@H]1c1ccc(Cl)cc1,67 nM
21,CN1CC[C@@H](c2ccc(Cl)cc2)[C@H](CSCC(=O)NCCc2ccccc2)C1,178 nM
22,CN1CC[C@@H](c2ccc(Cl)cc2)[C@@H](CSCC(=O)N2CCCCC2)C1,134 nM
23,CN1CC[C@H](c2ccc(Cl)cc2)[C@H](CSCC(=O)N(C)C)C1,63 nM
24,CN1CC[C@H](c2ccc(Cl)cc2)[C@H](CSCC(N)=O)C1,69 nM
25,CN1CC[C@@H](c2ccc(Cl)cc2)[C@@H](CSCC(=O)NCc2ccccc2)C1,54 nM
26,CN1CC[C@H](c2ccc(Cl)cc2)[C@H](CSCCO)C1,26 nM
27,CN1CC[C@@H](c2ccc(Cl)cc2)[C@@H](CSCCOC(=O)c2ccccc2)C1,143 nM
28,CC(C)NC(=O)CSC[C@H]1CN(C)CC[C@H]1c1ccc(Cl)cc1,11 nM
29,CN1CC[C@H](c2ccc(Cl)cc2)[C@H](CSCC(=O)N2CCCCC2)C1,13 nM
30,CC(=O)OCCSC[C@@H]1CN(C)CC[C@@H]1c1ccc(Cl)cc1,30 nM

# Biological target: Monoamine transporters; serotonin & dopamine (Rattus norvegicus) (UniProt P31652+P23977)
# Test: Selectivity towards rat SERT over DAT
# Type: protein assay
# Monoamine transporters; serotonin & dopamine (Rattus norvegicus), sequence (P23977 whole entry, looked up): as the sequence (P23977 whole entry) above
# Monoamine transporters; serotonin & dopamine (Rattus norvegicus), sequence (P31652 whole entry, looked up): as the sequence (P31652 whole entry) above
row,Compound,Ratio Ki
1,CN1CC[C@@H](c2ccc(Cl)cc2)[C@@H](CSCC(=O)N(C)C)C1,0.98
2,COC(=O)CSC[C@@H]1CN(C)CC[C@@H]1c1ccc(Cl)cc1,4.88
3,CC(C)NC(=O)CSC[C@@H]1CN(C)CC[C@@H]1c1ccc(Cl)cc1,11.5
4,CN1CC[C@@H](c2ccc(Cl)cc2)[C@@H](CSCCO)C1,1.91
5,CN1CC[C@@H](c2ccc(Cl)cc2)[C@H](CSCC(=O)NCc2ccccc2)C1,0.48
6,CN1CC[C@H](c2ccc(Cl)cc2)[C@H](CSCC(=O)NCc2ccccc2)C1,5.81
7,CN1CC[C@@H](c2ccc(Cl)cc2)[C@H](CSCCOC(=O)c2ccccc2)C1,0.19
8,CN1CC[C@@H](c2ccc(Cl)cc2)[C@H](CSCC(=O)N(C)C)C1,< 0.06
9,CN1CC[C@@H](c2ccc(Cl)cc2)[C@H](CSCCO)C1,0.69
10,CN1CC[C@@H](c2ccc(Cl)cc2)[C@H](CSCC(N)=O)C1,0.49
11,CN1CC[C@@H](c2ccc(Cl)cc2)[C@@H](CSCC(=O)Nc2cccc3ccccc23)C1,1.06
12,COC(=O)[C@H]1CN(C)CC[C@H]1c1ccc(Cl)cc1,0.04
13,COC(=O)CSC[C@@H]1CN(C)CC[C@H]1c1ccc(Cl)cc1,0.03
14,CN1CC[C@@H](c2ccc(Cl)cc2)[C@H](CSCC(=O)N2CCCCC2)C1,< 0.06
15,CC(=O)OCCSC[C@@H]1CN(C)CC[C@H]1c1ccc(Cl)cc1,0.24
16,CC(=O)OCCSC[C@H]1CN(C)CC[C@H]1c1ccc(Cl)cc1,0.71
17,COC(=O)CSC[C@H]1CN(C)CC[C@H]1c1ccc(Cl)cc1,0.67
18,CN1CC[C@@H](c2ccc(Cl)cc2)[C@@H](CSCC(=O)Nc2ccccc2)C1,1.13
19,CN1CC[C@@H](c2ccc(Cl)cc2)[C@@H](CSCC(=O)NCCc2ccccc2)C1,1.08
20,CC(C)NC(=O)CSC[C@@H]1CN(C)CC[C@H]1c1ccc(Cl)cc1,0.21
21,CN1CC[C@@H](c2ccc(Cl)cc2)[C@H](CSCC(=O)NCCc2ccccc2)C1,2.97
22,CN1CC[C@@H](c2ccc(Cl)cc2)[C@@H](CSCC(=O)N2CCCCC2)C1,< 0.19
23,CN1CC[C@H](c2ccc(Cl)cc2)[C@H](CSCC(=O)N(C)C)C1,0.53
24,CN1CC[C@H](c2ccc(Cl)cc2)[C@H](CSCC(N)=O)C1,0.39
25,CN1CC[C@@H](c2ccc(Cl)cc2)[C@@H](CSCC(=O)NCc2ccccc2)C1,0.07
26,CN1CC[C@H](c2ccc(Cl)cc2)[C@H](CSCCO)C1,5
27,CN1CC[C@@H](c2ccc(Cl)cc2)[C@@H](CSCCOC(=O)c2ccccc2)C1,0.18
28,CC(C)NC(=O)CSC[C@H]1CN(C)CC[C@H]1c1ccc(Cl)cc1,0.25
29,CN1CC[C@H](c2ccc(Cl)cc2)[C@H](CSCC(=O)N2CCCCC2)C1,1.22
30,CC(=O)OCCSC[C@@H]1CN(C)CC[C@@H]1c1ccc(Cl)cc1,10.1
